Key:
[1] = Inhibition of Hepatitis C virus wild-type NS5B Cdelta 21 RNA dependent RNA polymerase expressed in Escherichia coli BL21(DE3); set-up: species or system Hepacivirus hominis
[2] = biological target: RNA-directed RNA polymerase (Hepacivirus hominis, UniProt O39930, S282T); experiment: Inhibition of Hepatitis C virus NS5B Cdelta 21 RNA dependent RNA polymerase S282T mutant expressed in Escherichia coli BL21(DE3)
Hepacivirus hominis = experiment: Fold resistance, ratio of HCV NS5B Cdelta 21 RNA dependent RNA polymerase S282T mutant to IC50 for IC50 for HCV wild type NS5B Cdelta 21 RNA dependent RNA polymerase
Vero = experiment: Cytotoxicity against african green monkey Vero cells after 3 days by hemocytometer analysis; format: cell-based; conditions: Chlorocebus sabaeus, 72 h
Huh-7 [3] = experiment: Metabolic stability in human HuH7 cells assessed as 5'-monophosphate level at 50 uM after 4 hrs by LC-MS/MS analysis; format: ADME, cell-based; conditions: huh-7, 4 h
How it was run: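 Huh-7 cells were exposed to the parent nucleoside or its phosphoramidate prodrug, each separately at 50 μM, at 37 °C for 4 h, then washed with phosphate-buffered saline before intracellular analysis.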

[4] = tested on: Human immunodeficiency virus 1; experiment: Antiviral activity against HIV1 LAV1 infected in PHA-stimulated human PBMC assessed as reduction in RT activity after 6 days by micromethod-based beta scintillation counting; format: functional, organism-based; conditions: Human immunodeficiency virus 1, LAV1, 144 h
PBMC = experiment: Cytotoxicity against human PBMC after 6 days by trypan blue exclusion method; format: cell-based; conditions: 144 h
CCRF-CEM = experiment: Cytotoxicity against human CEM cells after 6 days by trypan blue exclusion method; format: cell-based; conditions: 144 h
Huh-7 [5] = experiment: Cytotoxicity against human HuH7 cells assessed as reduction of 50% rRNA level after 96 hrs; format: cell-based; conditions: huh-7, 96 h
How it was run: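 Huh-7 cells carrying the HCV replicon were exposed to compound for 96 h. Toxicity was read as a fall in cellular rRNA.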

Hepatitis C virus = experiment: Antiviral activity against Hepatitis C virus infected in human HuH7 cells assessed as decrease in viral RNA level after 96 hrs by RT-PCR; format: functional, organism-based, Hepacivirus hominis; conditions: Huh-7, 96 h
Huh-7 [6] = experiment: Metabolic stability in human HuH7 cells assessed as diphosphate level at 50 uM after 4 hrs by LC-MS/MS analysis; format: ADME, cell-based; conditions: huh-7, 4 h
How it was run: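 For the cellular pharmacology study, Huh-7 cells were incubated separately with the nucleoside or its phosphoramidate prodrug at 50 μM for 4 h at 37 °C, then washed with phosphate-buffered saline before analysis of intracellular metabolites.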

Sequence of RNA-directed RNA polymerase (O39930 entry or part of it S282T): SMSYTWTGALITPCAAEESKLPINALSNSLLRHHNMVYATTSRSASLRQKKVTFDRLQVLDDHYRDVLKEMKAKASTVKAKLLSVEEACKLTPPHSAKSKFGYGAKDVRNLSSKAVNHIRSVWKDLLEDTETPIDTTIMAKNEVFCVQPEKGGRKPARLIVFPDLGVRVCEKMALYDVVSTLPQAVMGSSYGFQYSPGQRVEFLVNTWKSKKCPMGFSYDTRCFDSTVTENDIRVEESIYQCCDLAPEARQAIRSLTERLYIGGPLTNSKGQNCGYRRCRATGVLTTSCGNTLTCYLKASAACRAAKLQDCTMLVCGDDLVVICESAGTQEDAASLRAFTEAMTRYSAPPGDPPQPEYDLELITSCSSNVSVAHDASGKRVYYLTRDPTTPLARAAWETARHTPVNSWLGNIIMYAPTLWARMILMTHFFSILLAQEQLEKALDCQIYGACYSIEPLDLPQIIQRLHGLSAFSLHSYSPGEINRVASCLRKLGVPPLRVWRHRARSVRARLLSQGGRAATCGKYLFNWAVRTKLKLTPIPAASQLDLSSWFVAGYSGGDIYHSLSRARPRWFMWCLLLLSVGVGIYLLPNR

SMILES | IC50 [1] [µM] | IC50 [2] [µM] | Ratio IC50 (Hepacivirus hominis) | IC50 (Vero) [µM] | Stability (Huh-7 [3]) | EC50 [4] [µM] | EC90 [4] [µM] | IC50 (PBMC) [µM] | IC50 (CCRF-CEM) [µM] | CC50 (Huh-7 [5]) [µM] | EC50 (Hepatitis C virus) [µM] | EC90 (Hepatitis C virus) [µM] | Stability (Huh-7 [6])
COP(=O)(OC)OP(=O)(OC)OP(=O)(OC)OC[C@H]1O[C@@H](n2cc(F)c3c(N)ncnc32)[C@](C)(F)[C@@H]1O (stereo partly drawn) | 4 | 6 | 1.5 | – | – | – | – | – | – | – | – | – | –
CCOC(=O)[C@H](C)NP(=O)(OC[C@H]1O[C@@H](n2ccc3c(N)nc(N)nc32)[C@](C)(F)[C@@H]1O)Oc1ccccc1 (stereo partly drawn) | – | – | – | > 100 | Unstable | 88 | > 100 | > 100 | > 100 | > 10 | > 10 | > 10 | –
C[C@@]1(F)[C@H](O)[C@@H](CO)O[C@H]1n1ccc2c(N)nc(N)nc21 | – | – | – | > 100 | Stable | > 100 | – | > 100 | > 100 | > 10 | > 10 | > 10 | Stable
COP(=O)(OC)OP(=O)(OC)OP(=O)(OC)OC[C@H]1O[C@@H](n2ccc3c(N)ncnc32)[C@](C)(F)[C@@H]1O (stereo partly drawn) | – | 15 | 1 | – | – | – | – | – | – | – | – | – | –

Reference: ChEMBL document CHEMBL1949592, “Synthesis and antiviral activity of 2'-deoxy-2'-fluoro-2'-C-methyl-7-deazapurine nucleosides, their phosphoramidate prodrugs and 5'-triphosphates” (Bioorg Med Chem Lett, 2011)
